Source: PubChem
Lmaj promast: Leishmania major promastigote growth inhibition; Leishmania major promastigotes, resazurin fluorescence viability; inhibition, % at 10 µM; hit rate 9% among 200,000; AID 1063; in the data active = inhibition above about 50%;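 also: promastigotes grown with compound for 44 hours at 28 °C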
Hsp70 act: switches on Hsp70 transcription. HeLa Hsp70 promoter luciferase reporter, luminescence; scaled: vehicle 0, proteasome-inhibitor control 100%. activation, % at 10 µM. hit rate 0.04% among 200,000;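 active = activation above the mean across all tested compounds plus 3 SD, cutoff set per campaign, cut at about 5.5% in these data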;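 also: 100% = MG132 at 30 µM as the positive control and 0% = DMSO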
HSF1 inh: HSF1 inhibition. hit rate 0.77% among 300,000. activity change, negative = inhibition, % at 7.5 µM (by protocol). AID 2098. NIH3T3-HGL HSE-luciferase, MG132-induced, luminescence 8 h; hits give low values;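 active = more than half of replicate wells show activity change below -50%, luminescence cut by over half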;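 also: luciferase reports HSF-1 transcriptional activity via heat shock element; 0% = median of DMSO wells and -100% = zero luminescence signal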
T cruzi repl: T. cruzi replication inhibition. T. cruzi beta-gal in NIH3T3, luminescence, 90 h. AID 1885. inhibition, % (concentration not given with the values). hit rate 1.4% among 300,000;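 active = mean inhibition across valid replicates above about 55%, limit read from the data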;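 also: signal also drops with host cell toxicity which is not excluded here; 0% = plate median of DMSO wells and 100% = zero luminescence signal; higher percent means less beta-gal luminescence so fewer parasites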
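System: Mouse NIH/3T3 fibroblasts infected with β-gal-expressing T. cruzi Tulahuen C4 | Quantity: NIH/3T3 cells, 5,000 per well | Reagent: 5000 reporter trypomastigotes per well | Dosing: Compound pinned at 50 nL/well, DMSO | Schedule: 3 h host attachment, then at least 90 h co-culture | Detection: GalScreen luminescence, 60 min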
HSF1 activator: increases HSF-1 driven luciferase reporter signal. activation, % at 9 µM. hit rate 1.7% among 300,000. AID 504408. NIH3T3-HGL HSF-1 luciferase reporter, MG132, 8 h; 100% = twice DMSO control signal;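 active = mean replicate activation of at least 50% with a set share of replicates each reaching 50%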;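 also: 0% = median of the neutral control wells and 100% = twice that signal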
Starred values were filed as active, the others as inactive; nt = not tested or not shown. The full list was thinned out, with hits kept by preference.

SMILES	Lmaj promast	Hsp70 act	HSF1 inh	T cruzi repl	HSF1 activator
CC(C)N(Cc1cc2ccccc2[nH]c1=O)C(=O)c1ccco1	-4	0	-3	-23	-3
COc1ccc(CCNC(=O)c2ccc(N(C)S(=O)(=O)c3ccc(C)cc3)cc2)cc1	17	0	-55*	46	-69
CN1CCc2c(c3ccccc3n2Cc2ccccc2)C1	100*	0	3	12	11
C=C1CCC2C(C)(C)[C@H](O)CC[C@@]2(C)[C@@H]1COc1cc(=O)oc2ccccc12 (stereo not given in full)	98*	0	0	36	-6
N#C/C(=C\c1ccc([N+](=O)[O-])o1)c1nc2ccccc2[nH]1	100*	0	-6	49	11
Cc1cc(C(=O)N(C)Cc2ccc(Br)cc2)no1	-11	0	2	-7	14
O=C(NC(=O)c1ccccc1O)c1ccc(C(F)(F)F)cc1	nt	nt	62	-11	91*
C/C(=N\O)c1ccc2c3ccccc3n(C)c2c1	5	0	7	17	26
CCOC(=O)N1CCN(S(=O)(=O)c2ccc(C(=O)Nc3nnc(C4CC4)o3)cc2)CC1	-11	0	-3	6	7
Cc1nc2nc(-c3cccs3)[nH]c2cc1Br	nt	nt	29	-7	63*
C/C(=C\c1ccc(C)o1)C(=O)c1c(C)cc(C)[nH]c1=O	7	0	6	-24	13
O=c1c2cccnc2[nH]c(=S)n1CCCN1CCN(c2ccc(F)cc2)CC1	9	0	6	22	26
N=C1S/C(=C\c2cn[nH]c2-c2ccc(F)cc2)C(=O)N1c1ccccc1F	-2	0	-9	-4	-3
CC(C)c1cccc(C(C)C)c1OCCCCN1CCCC1	92*	0	5	42	13
CCN1CCN(Cc2cccc(Oc3ccccc3)c2)CC1	97*	0	3	59*	-5
O=C(NC1=NCCS1)c1sc2cc(Cl)cc(Cl)c2c1Cl	76*	0	13	-4	2
Clc1cccc(OCCCn2ccnc2)c1	nt	nt	2	23	4
S=C(NCc1ccc(Cl)cc1)NCc1ccco1	nt	nt	3	-44	1
CC(CCc1ccccc1)NC(=O)CCN1N=C(c2ccccc2)CCC1=O (stereo not given)	6	0	3	6	-4
Cn1nnnc1SCCNCc1ccccc1OCc1ccccc1	6	0	-1	2	-4
Cc1cccc(C(=O)N[C@H](C(=O)Nc2cc(S(=O)(=O)N3CCCCC3)ccc2C)C(C)C)c1	-1	0	3	-15	-5
CN(C)CCCNC(=S)N(CCO)Cc1cc2cc3c(cc2[nH]c1=O)OCO3	nt	nt	-2	-22	-12
O=C(NCc1cc(C(F)(F)F)cc(C(F)(F)F)c1)C1CC(c2ccccc2[N+](=O)[O-])=NO1 (stereo not given)	88*	0	7	10	1
Cc1cc(C)c2c(N)c(-c3nnc(SCc4ccc(Cl)cc4)n3C)sc2n1	nt	nt	-4	12	-5
Nn1c(COc2ccc(Cl)cc2)nc2ccccc2c1=O	41	0	40	4	86*
SMILES	Lmaj promast	Hsp70 act	HSF1 inh	T cruzi repl	HSF1 activator
Cc1ccc(C(=O)N2CCN(c3ncnc4c3cnn4-c3ccccc3)CC2)cc1	53*	0	-8	19	2
COc1ccc(/C=N/NS(=O)(=O)c2ccccc2)cc1OC(=O)c1ccc(C)cc1	-4	0	-2	14	-11
CCC(C)n1cnc2c(c1=O)c1nc3ccccc3nc1n2Cc1ccc(OC)cc1 (stereo not given)	1	0	37	40	104*
COc1cccc(-c2csc(NC3OC(=O)c4c3ccc(OC)c4OC)n2)c1 (stereo not given)	nt	nt	-8	-1	-15
CCOC(=O)c1cc(C(=O)c2ccccc2O)cn2c(=O)c3c(C)c(C)sc3nc12	6	0	9	6	20
Cc1cc(/C(N)=N/OC(=O)Nc2ccc(Cl)cc2)no1	nt	nt	16	-4	31
O=C(Cc1ccccc1Cl)NCc1cccnc1	nt	nt	1	-1	-3
COc1cc2c(cc1OC)CN(Cc1cc(=O)oc3cc(C)c(Cl)cc13)CC2	60*	0	-8	15	10
CC1CN(CCCCOc2ccc(F)cc2)CC(C)O1 (stereo not given)	85*	0	5	6	2
Cc1cc(Cl)ccc1NC(=S)Nc1ccccn1	-6	0	27	-27	55*
COc1cccc(/C=C(/C(=O)OCC(N)=O)c2ccccc2)c1	13	0	-4	-14	-6
O=C1NC2(CCCCC2)C(=O)N1Cc1ccc([N+](=O)[O-])cc1	42	0	7	12	-1
CCCc1[nH]nc2c1C(c1ccncc1)C(C#N)=C(N)O2 (stereo not given)	-4	0	nt	nt	nt
COc1ccc(OC)c(NC(=O)C(=O)NNC(=O)C23CC4CC(CC(C4)C2)C3)c1	nt	nt	3	-8	24
CC(=O)Oc1ccc2ccccc2c1C(NC(=O)C(C)C)c1cccc([N+](=O)[O-])c1 (stereo not given)	99*	0	9	22	14
C/C(=N\O)C(C)Oc1ccc(Cl)cc1 (stereo not given)	-5	0	2	-5	16
CC(=O)Nc1cccc(NC(=O)CSc2nc3c(c(=O)n(C)c(=O)n3C)n2C)c1	nt	nt	1	-16	21
CC(C)(C)/C(Cn1cncn1)=N\OC(=O)Nc1ccc(Cl)cc1	85*	0	15	45	41
CC(=O)NCC1=C(NC(C)=O)C2CC1C(C)(C)C2C (stereo not given)	0	0	-53*	2	-65
COc1ccc2c(c1OC)C(=O)OC2Nc1nc(-c2ccc(-c3ccccc3)cc2)cs1 (stereo not given)	52*	0	4	-5	6
COc1ccccc1/C=C/C(=O)NC(=S)Nc1ccc(S(=O)(=O)N(C)c2ccccc2)cc1	62*	0	5	9	-11
O=S(=O)(NC1=NCCC1)c1cccc(NS(=O)(=O)c2ccc(OC(F)(F)F)cc2)c1	54*	0	-3	-10	-7
Cc1ccc2cc(CN(Cc3ccccc3)Cc3nnnn3C3CCCC3)c(=O)[nH]c2c1	69*	0	15	52	-3
CCC(C)c1ccc2oc(-c3ccc(NC(=O)c4ncn[nH]4)cc3)nc2c1 (stereo not given)	65*	0	6	20	2
Cc1cc(Cl)ccc1C(=O)C1CCCN(C(=O)CN2CCOC2=O)C1 (stereo not given)	nt	nt	-3	5	-2
SMILES	Lmaj promast	Hsp70 act	HSF1 inh	T cruzi repl	HSF1 activator
CO/C(N)=C(\C#N)N=Cc1ccccc1Cl	-1	0	9	-11	25
COc1ccccc1-c1c(C)nn2c(N3CCOCC3)cc(C)nc12	nt	nt	0	-1	8
c1ccc(Cn2c(-c3ccco3)nc3nc4ccccc4nc32)cc1	8	1	56	11	90*
CCOc1ccc(OCC(=O)Nc2ccc(OC)cc2[N+](=O)[O-])cc1	-2	0	-10	-12	7
Cc1sc(NC(=S)NC(=O)C2CCCCC2)c(C(N)=O)c1C	63*	0	-3	-6	6
CC1(C)CC(=O)C2=C(C1)Nc1ccccc1NC2c1ccc(F)c(F)c1 (stereo not given)	nt	nt	13	16	-9
